Source: article PMC4130341 (Journal of nuclear medicine : official publication, Society …, 2013)
Bridge positions count the residues as written; N and C are the ends. Peptide text beside a SMILES is read from it. * marks the point of attachment. Benzoyl(4-F) = O=C(c1ccc(F)cc1)*

Experiments:
[1] = Small-animal PET, static scans, BxPC3 xenografts; format: in vivo, mice; details: female, nu/nu, mouse, iv, total radioactivity
Method in brief: (§1)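 Nu/nu female mice (6 wk) carried BxPC3 shoulder xenografts of 10 mm diameter. Under isoflurane they were dosed intravenously (tail vein) with 2–3 MBq of 18F-fluorobenzoate-labelled peptide. Rodent microPET 5-min static scans were taken at 0.5, 1 and 2 h. Tumor, kidney, liver and hind-leg muscle signals were quantified, given as mean ± SD (n = 4–5 per tracer) and compared by 2-tailed t test, P < 0.05.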

[2] = tested on: BxPC3 (integrin αvβ6–positive) pancreatic adenocarcinoma xenografted tumors; assay: Small-animal PET, static scans, BxPC3 xenografts; format: in vivo, mice; details: mean ± SD
Method in brief: as §1

[3] = tested on: BxPC3 xenografted tumors; heart (blood) radioactivity; assay: Dynamic PET; format: in vivo; details: from radioactivity in the heart, 10-min dynamic PET, mice, tail vein
Method in brief: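 Female nu/nu mice (6 wk) received 10^7 BxPC3 or HEK-293 cells subcutaneously in the shoulder and grew tumors to 10 mm diameter. Under isoflurane, mice got 2–3 MBq of 18F-fluorobenzoate-labelled peptide by tail vein. A 10-min dynamic scan was acquired on a rodent microPET. Mean signal in ellipsoid regions of interest was quantified.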

[4] = tested on: BxPC3 (integrin αvβ6–positive) tumors; assay: Excised tissue biodistribution; format: in vivo, mice; details: γ-counter, mean ± SD
Method in brief: (§2)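 Tumors were grown as subcutaneous shoulder xenografts (10^7 BxPC3 or HEK-293 cells) in 6-wk female nu/nu mice to 10 mm diameter. Isoflurane-anaesthetised mice received 2–3 MBq of 18F-fluorobenzoate peptide by tail vein and were euthanised at 0.5 or 2 h. Weighed tissues were γ-counted and expressed as decay-corrected %ID/g, mean ± SD. Group sizes: BxPC3 3 (0.5 h), 4–5 (2 h); 293 3 (0.5 h), 3–4 (2 h); nontumor 6 (0.5 h), 8 (2 h).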

[5] = tested on: 293 (integrin αvβ6–negative) tumors; assay: Excised tissue biodistribution; format: in vivo, mice; details: γ-counter, mean ± SD
Method in brief: as §2

[6] = tested on: BxPC3 tumors; assay: Coinjection study with unlabeled peptide, excised tissue biodistribution; format: in vivo, mice; details: 250 µg unlabeled S02 coinjected

CC[C@H](C)[C@@H]1NC(=O)[C@@H]2CSSC[C@H](NC(=O)CNC(=O)c3ccc(F)cc3)C(=O)N[C@@H](CCCNC(=N)N)C(=O)N[C@@H](CO)C(=O)N[C@@H](CC(C)C)C(=O)N[C@@H](C)C(=O)N[C@@H](CCCNC(=N)N)C(=O)N[C@@H]([C@@H](C)O)C(=O)N[C@@H](CC(=O)O)C(=O)N[C@@H](CC(C)C)C(=O)N[C@@H](CC(=O)O)C(=O)N[C@@H](Cc3c[nH]cn3)C(=O)N[C@@H](CC(C)C)C(=O)N[C@@H](CCCNC(=N)N)C(=O)NCC(=O)N[C@@H](CCCNC(=N)N)C(=O)N[C@H]3CSSC[C@H](NC1=O)C(=O)N[C@@H](CC(C)C)C(=O)N[C@@H](CCC(=O)O)C(=O)N[C@@H](CC(N)=O)C(=O)NCC(=O)N[C@@H](Cc1ccccc1)C(=O)N[C@H](C(=O)NCC(=O)O)CSSC[C@H](NC(=O)[C@H](CC(=O)O)NC(=O)[C@H](CO)NC(=O)[C@H](CC(=O)O)NC(=O)[C@H](CO)NC(=O)[C@H](CO)NC3=O)C(=O)N[C@@H](CC(C)C)C(=O)N[C@@H](C)C(=O)N[C@@H](CCC(=O)O)C(=O)N2 [^18F-fluorobenzoate-S02] ({Benzoyl(4-F)}-GCRSLARTDLDHLRGRCSSDSDCLAECICLENGFCG-OH; disulfide 2-27, 17-29, 23-35; C-terminus assumed)
tissue uptake at 1 h ([1]; kidney): 7 ± 3 %ID/g
tissue uptake at 1 h ([1]; liver): 0.3 ± 0.1 %ID/g
kidney uptake, PET ([2]; 0.5 h): 18% ± 6%
tumor uptake, PET, BxPC3 ([2]; 0.5 h after injection, 2–3 MBq tail vein, nude mice, n = 4–5): 1.3% ± 0.4%
tumor signal, PET, BxPC3 ([2]; 1 h after injection, 2–3 MBq tail vein): 0.7 ± 0.3 % ID/g
liver uptake, PET ([2]; time not printed at place (given beside the 0.5 h kidney values)): 0.9% ± 0.3%
blood clearance half-time [3]: 1.8 min
tumor uptake, excised tissue, BxPC3 ([4]; 0.5 h after injection, n = 3): 0.71 ± 0.13 %ID/g
tumor uptake, excised tissue, BxPC3 ([4]; 2 h after injection, n = 4–5): 0.24 ± 0.06 %ID/g
tumor uptake, excised tissue, 293 ([5]; 0.5 h after injection, n = 3): 0.11 ± 0.02 %ID/g
tumor uptake, excised tissue, 293 ([5]; 2 h after injection, n = 3–4): 0.10 ± 0.05 %ID/g
effect of unlabeled peptide coinjection on tumor uptake [6]: does not demonstrate tumor uptake reduction
